ChEMBL document CHEMBL5149991 (J Med Chem, 2021)

How the values were obtained:
Histamine H3 receptor = Histamine H3 receptor (Homo sapiens, UniProt Q9Y5N1); assay: Displacement of [3H]UR-PI294 from human histamine H3 receptor stably expressed in baculovirus infected Sf9 cell membrane co-expressing G-alphai2 and G-beta1gamma2 incubated for 60 mins by scintillation counting analysis; type: cell membranes
Method in brief: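 hH3R + Gαi2 + Gβ1γ2 expressed in Sf9 membranes. […] Mean ± SEM from N independent experiments in triplicate.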

D(2) dopamine receptor = D(2) dopamine receptor (Homo sapiens, UniProt P14416); assay: Displacement of [3H]N-methylspiperone from human D2 long receptor stably expressed in HEK293T cells co-expressing luciferase and CEK incubated for 140 mins by radioligand competition binding based assay; type: cell-based
D(2) dopamine receptor, sequence (P14416 whole entry): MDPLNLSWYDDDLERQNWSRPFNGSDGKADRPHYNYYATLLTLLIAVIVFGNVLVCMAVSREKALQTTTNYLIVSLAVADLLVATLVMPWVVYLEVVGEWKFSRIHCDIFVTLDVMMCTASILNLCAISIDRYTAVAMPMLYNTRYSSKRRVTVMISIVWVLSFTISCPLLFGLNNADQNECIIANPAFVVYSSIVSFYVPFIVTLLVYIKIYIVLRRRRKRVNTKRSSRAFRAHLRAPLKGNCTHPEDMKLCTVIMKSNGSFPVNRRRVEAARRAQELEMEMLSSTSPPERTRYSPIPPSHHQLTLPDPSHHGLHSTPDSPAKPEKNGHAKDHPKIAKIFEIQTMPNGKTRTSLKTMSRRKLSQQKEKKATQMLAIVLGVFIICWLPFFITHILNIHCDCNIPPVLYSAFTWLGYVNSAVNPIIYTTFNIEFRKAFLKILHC

Histamine H2 receptor = Histamine H2 receptor (Cavia porcellus, UniProt P47747); assay: Agonist activity at histamine H2 receptor in spontaneous beating guinea pig right atrium assessed as increase in heart beat; type: functional, tissue-based, Right cardiac atrium
Histamine H2 receptor, sequence (P47747 whole entry): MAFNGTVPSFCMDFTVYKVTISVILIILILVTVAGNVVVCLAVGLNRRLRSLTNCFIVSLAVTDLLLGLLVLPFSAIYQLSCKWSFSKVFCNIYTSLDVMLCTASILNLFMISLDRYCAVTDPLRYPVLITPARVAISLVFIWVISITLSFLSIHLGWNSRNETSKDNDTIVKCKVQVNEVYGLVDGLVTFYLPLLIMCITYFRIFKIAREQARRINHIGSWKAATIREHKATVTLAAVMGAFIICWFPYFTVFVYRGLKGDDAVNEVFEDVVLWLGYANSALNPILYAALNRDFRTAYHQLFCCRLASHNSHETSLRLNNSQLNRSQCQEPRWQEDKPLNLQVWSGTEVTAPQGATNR

D(4) dopamine receptor = target: T1, D(4) dopamine receptor (Homo sapiens, UniProt P21917); assay: Displacement of [3H]N-methylspiperone from human D4.4 receptor stably expressed in HEK293T cells co-expressing ElucN-betaarr2 hD4.4R-ELuc incubated for 60 mins by scintillation counting analysis; type: cell-based
T1 sequence (P21917 whole entry): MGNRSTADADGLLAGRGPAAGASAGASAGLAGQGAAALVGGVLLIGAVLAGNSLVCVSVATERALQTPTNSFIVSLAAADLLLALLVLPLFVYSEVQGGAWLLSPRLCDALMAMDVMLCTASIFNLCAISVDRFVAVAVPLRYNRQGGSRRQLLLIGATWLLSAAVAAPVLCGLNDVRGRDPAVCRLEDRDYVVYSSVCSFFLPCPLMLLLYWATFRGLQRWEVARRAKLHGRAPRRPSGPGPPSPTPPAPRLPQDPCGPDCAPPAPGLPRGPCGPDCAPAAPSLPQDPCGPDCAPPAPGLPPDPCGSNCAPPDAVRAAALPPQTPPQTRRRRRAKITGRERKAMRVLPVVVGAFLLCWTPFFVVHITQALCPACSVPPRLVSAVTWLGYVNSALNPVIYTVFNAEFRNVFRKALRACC

D(1B) dopamine receptor = D(1B) dopamine receptor (Homo sapiens, UniProt P21918); assay: Displacement of [3H]SCH23390 from human D5 receptor stably expressed in HEK293T cells co-expressing luciferase and CEK incubated for 60 mins by scintillation counting analysis; type: cell-based
D(1B) dopamine receptor, sequence (P21918 whole entry): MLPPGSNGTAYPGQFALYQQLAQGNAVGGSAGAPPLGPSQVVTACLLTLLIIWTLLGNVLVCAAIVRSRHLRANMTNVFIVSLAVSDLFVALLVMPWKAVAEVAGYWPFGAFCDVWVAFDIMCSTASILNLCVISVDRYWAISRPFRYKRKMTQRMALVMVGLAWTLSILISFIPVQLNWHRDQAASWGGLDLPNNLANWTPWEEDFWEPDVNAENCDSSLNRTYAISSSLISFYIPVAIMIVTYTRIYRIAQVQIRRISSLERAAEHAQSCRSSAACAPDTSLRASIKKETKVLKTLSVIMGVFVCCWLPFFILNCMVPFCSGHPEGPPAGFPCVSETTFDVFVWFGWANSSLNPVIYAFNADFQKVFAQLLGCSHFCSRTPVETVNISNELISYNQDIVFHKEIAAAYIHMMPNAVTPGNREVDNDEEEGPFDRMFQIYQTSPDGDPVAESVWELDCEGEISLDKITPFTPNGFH

[1] = target: T2, Muscarinic acetylcholine receptor M4 (Homo sapiens, UniProt P08173); assay: Displacement of [3H]N-methylscopolamine from human muscarinic acetylcholine M4 receptor stably expressed in CHO cells by radioligand competition binding based analysis; type: cell-based
T2 sequence (P08173 whole entry): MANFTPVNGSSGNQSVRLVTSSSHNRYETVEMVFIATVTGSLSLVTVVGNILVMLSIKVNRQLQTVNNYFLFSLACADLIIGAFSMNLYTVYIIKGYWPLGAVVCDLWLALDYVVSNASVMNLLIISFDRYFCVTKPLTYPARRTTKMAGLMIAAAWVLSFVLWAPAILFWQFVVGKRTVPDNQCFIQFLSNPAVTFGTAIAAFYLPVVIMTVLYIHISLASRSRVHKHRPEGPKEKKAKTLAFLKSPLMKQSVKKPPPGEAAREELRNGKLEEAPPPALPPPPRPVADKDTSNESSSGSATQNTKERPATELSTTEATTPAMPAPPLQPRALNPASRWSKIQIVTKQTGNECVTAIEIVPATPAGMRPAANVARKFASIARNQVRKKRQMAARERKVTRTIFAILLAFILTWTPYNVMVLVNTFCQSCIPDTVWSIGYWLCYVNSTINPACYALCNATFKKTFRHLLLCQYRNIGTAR
Method in brief: (§1)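 Whole CHO cells stably expressing hM1–hM5, competed against [3H]N-methylscopolamine. Kd/applied concentrations in nM: M1 0.17/0.2, M2 0.10/0.2, M3 0.12/0.2, M4 0.052/0.1, M5 0.20/0.3.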

[2] = target: T3, Muscarinic acetylcholine receptor M5 (Homo sapiens, UniProt P08912); assay: Displacement of [3H]N-methylscopolamine from human muscarinic acetylcholine M5 receptor stably expressed in CHO cells by radioligand competition binding based analysis; type: cell-based; method in brief: as §1
T3 sequence (P08912 whole entry): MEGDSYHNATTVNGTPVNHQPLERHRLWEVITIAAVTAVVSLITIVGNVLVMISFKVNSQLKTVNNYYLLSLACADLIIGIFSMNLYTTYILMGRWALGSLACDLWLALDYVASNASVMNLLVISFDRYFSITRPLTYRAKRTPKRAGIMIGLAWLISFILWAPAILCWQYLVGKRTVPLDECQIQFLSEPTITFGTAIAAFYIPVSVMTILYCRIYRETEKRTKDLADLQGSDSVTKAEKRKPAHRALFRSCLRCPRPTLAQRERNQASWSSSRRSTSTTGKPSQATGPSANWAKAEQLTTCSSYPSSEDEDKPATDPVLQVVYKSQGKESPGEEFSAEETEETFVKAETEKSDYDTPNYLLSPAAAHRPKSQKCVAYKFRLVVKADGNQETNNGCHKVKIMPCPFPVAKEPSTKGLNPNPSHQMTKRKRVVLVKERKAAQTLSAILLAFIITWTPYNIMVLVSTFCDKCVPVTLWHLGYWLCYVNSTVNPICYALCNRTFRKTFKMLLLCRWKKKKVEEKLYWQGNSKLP

[3] = target: T4, 5-hydroxytryptamine receptor 1A (Homo sapiens, UniProt P08908); assay: Displacement of […] from human 5HT1A stably expressed in HEK293T cell membrane incubated for 2 hrs by scintillation counting analysis; type: cell membranes
T4 sequence (P08908 whole entry): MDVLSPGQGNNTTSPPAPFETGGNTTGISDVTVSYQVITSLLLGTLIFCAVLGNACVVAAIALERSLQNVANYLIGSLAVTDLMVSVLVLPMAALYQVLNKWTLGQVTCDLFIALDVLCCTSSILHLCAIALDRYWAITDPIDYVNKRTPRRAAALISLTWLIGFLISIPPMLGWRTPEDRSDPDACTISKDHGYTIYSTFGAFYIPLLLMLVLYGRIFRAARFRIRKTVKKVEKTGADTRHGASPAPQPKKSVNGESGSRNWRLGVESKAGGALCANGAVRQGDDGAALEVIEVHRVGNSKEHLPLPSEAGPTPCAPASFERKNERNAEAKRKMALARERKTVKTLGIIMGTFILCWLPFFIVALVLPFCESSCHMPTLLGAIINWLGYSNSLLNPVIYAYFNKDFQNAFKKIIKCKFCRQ

Histamine H4 receptor = Histamine H4 receptor (Homo sapiens, UniProt Q9H3N8)
Histamine H4 receptor, sequence (Q9H3N8 whole entry): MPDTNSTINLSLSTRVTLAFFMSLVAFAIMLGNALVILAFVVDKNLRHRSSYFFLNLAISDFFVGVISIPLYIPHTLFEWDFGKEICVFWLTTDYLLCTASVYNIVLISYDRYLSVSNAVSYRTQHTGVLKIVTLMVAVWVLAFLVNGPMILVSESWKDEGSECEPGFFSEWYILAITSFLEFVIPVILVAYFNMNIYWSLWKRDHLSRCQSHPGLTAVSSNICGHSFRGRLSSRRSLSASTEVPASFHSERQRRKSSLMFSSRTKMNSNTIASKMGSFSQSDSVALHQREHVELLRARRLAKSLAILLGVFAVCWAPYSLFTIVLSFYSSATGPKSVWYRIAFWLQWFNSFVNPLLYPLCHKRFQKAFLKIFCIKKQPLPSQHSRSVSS

Histamine H3 receptor, sequence (Q9Y5N1 whole entry): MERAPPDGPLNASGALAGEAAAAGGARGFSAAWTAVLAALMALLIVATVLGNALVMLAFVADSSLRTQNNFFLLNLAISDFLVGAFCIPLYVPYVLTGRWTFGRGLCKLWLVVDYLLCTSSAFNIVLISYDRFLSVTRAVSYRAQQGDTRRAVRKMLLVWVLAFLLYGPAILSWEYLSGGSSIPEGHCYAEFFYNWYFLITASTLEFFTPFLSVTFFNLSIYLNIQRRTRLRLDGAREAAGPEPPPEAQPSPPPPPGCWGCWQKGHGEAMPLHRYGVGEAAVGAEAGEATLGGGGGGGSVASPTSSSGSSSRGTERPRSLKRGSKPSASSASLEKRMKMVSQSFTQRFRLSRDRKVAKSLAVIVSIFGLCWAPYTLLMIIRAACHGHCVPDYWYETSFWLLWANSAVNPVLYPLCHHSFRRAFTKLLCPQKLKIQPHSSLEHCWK

| SMILES | Ki (Histamine H3 receptor) [nM] | Ki (D(2) dopamine receptor) [nM] | EC50 (Histamine H2 receptor) [nM] | Kd (D(4) dopamine receptor) [nM] | pKi (D(4) dopamine receptor) | Kd (D(1B) dopamine receptor) [nM] | pKi (D(1B) dopamine receptor) | Kd [1] [nM] | pKi [1] | Kd [2] [nM] | pKi [2] | Kd [3] [nM] | pKi [3] | Kd (Histamine H4 receptor) [nM] | Ki (Histamine H4 receptor) [nM] |
| --- | --- | --- | --- | --- | --- | --- | --- | --- | --- | --- | --- | --- | --- | --- | --- |
| CCCCCNC(=O)/N=C(\N)NCCCc1nnc(N)s1.O=C(O)C(F)(F)F.O=C(O)C(F)(F)F | > 10000 | 9550 | 5.62 | 0.078 | 5.65 | 0.24 | 4.46 | 0.052 | < 5 | 0.2 | > 5 | 0.08 | 4.49 | 16 | > 10000 |
| C[C@@H](NC(=O)/N=C(\N)NCCCc1ncn[nH]1)c1ccccc1 | > 10000 | > 10000 | 38 | 0.078 | 5.18 | 0.24 | 4.62 | 0.052 | > 5 | 0.2 | < 5 | 0.08 | 4.29 | 16 | > 10000 |
| N/C(=N\C(=O)NCc1ccccc1)NCCCc1nnc(N)s1 | > 10000 | 6310 | 1.32 | 0.078 | 6.17 | 0.24 | 4.95 | 0.052 | > 5.5 | 0.2 | > 5 | 0.08 | 4.56 | 16 | > 10000 |
| CCCCCNC(=O)/N=C(\N)NCCCc1sc(N)nc1C |  |  |  | 0.078 | 6.96 | 0.24 | 5.4 | 0.052 | < 5 | 0.2 | > 5 | 0.08 | 5.18 |  |  |
